From PubChem BioAssay
Most compounds without a hit are left out; they make up all but 3.1% or so of the library.
miR-122 sensor – inhibitors of miR-122 in Huh7 cells | Huh7 miR-122 Renilla luciferase sensor, 48 h; neutral wells = 0, positive control = 100 | activation (reporter increase), % at 12.5 µM | 340,000 tested, 0.3% active | AID 602342;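 active = mean replicate activation score at least 90 and every replicate individually at or above 90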;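 note: higher luciferase means less miR-122 activity so hits act as miR-122 inhibitors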
F508del corr – correctors of CFTR F508del function in bronchial epithelial cells; CFBE cells, YFP halide quenching; stimulated with forskolin plus potentiator P3; % fluorescence drop versus neutral controls; activity (quench increase), % at 7.58 µM; 350,000 tested, 0.36% active;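 active = mean added fluorescence quench of at least 8% versus neutral control, with both replicates also reaching 8%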;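 note: cells transiently co-express mutant CFTR-F508del with the halide-sensitive YFP; corrector assay measuring rescue of mutant channel to the surface after 24 h compound exposure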
Cneo AK release – Cryptococcus neoformans lysis via adenylate kinase release; lysis activity, % at 15 µM; 360,000 tested, 0.2% active; C. neoformans lysis, adenylate kinase release luminescence, 4 h; normalised: neutral wells 0, clomiphene wells 100; AID 651654;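 active = mean lysis activity across replicates of at least 80%, whatever share of replicates individually reach that level; inactive = mean lysis activity below 80%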
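Test system: log-phase Cryptococcus neoformans yeast cells. Input: 5 × 10^6 yeast cells/mL. Medium: fresh YPD growth medium. Doses: single dose. Incubation: static 4 h at 37 °C with compound, 1 h detection. Measured by: luminescent adenylate kinase detection reagent. Read-out: signal increase indicating cell lysis. Benchmarks: Clomiphene.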
GSIS activator – primary screen for activators of insulin secretion dependent on glucose, INS-1E cells, GLuc reporter luminescence | INS-1E GLuc reporter insulin secretion, 2-3 h | activation, % at 16.6 µM | 370,000 tested, 0.61% active;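 active = lowest replicate activation of at least 40%, so every replicate reaches that level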;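 note: 0% = median of neutral control wells and 100% = median of IBMX positive control wells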
HIV Env fusion – inhibitors of HIV Env-mediated cell fusion. HeLa-JRFL Env/CEM21 cell fusion, luciferase. inhibition, % at 12.3 µM. 360,000 tested, 1.1% active. AID 651610;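 active = mean replicate inhibition score of at least 50 and every replicate individually at or above 50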;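 note: 0% = plate neutral controls and 100% = maraviroc near 300 nM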
rRNA inh HTS – selective bacterial rRNA inhibition in E. coli | E. coli WT GFP vs humanized-ribosome RFP mutants, fluorescence, 24 h; hits give low values; DMSO median 0, no signal -100 | GFP signal change (wild-type ribosome), % (concentration not given with the values) | 350,000 tested, 1.6% active;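 active = significant combined selectivity score with lowered wild-type GFP, culture density cut under 30%, mutant RFP and density less affected; inactive = any of these conditions unmet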
Numbers without * were called inactive; . = no result given; ! = a repeat was not active; [ ] = remark or other dose.

SMILES	miR-122 sensor	F508del corr	Cneo AK release	GSIS activator	HIV Env fusion	rRNA inh HTS
CS(=O)(=O)Nc1ccc2c(c1)[C@H]1C[C@@H](CC(=O)NCc3ccccc3F)O[C@H](CO)[C@H]1O2	4[16.7 µM]	1	2	-7	.	1
O=C(COc1ccccc1)NNc1nc2ccccc2s1	14	-1	-2	12	-4	-28*
CCOC(=O)CNS(=O)(=O)c1cc(-c2nnc(Nc3ccc4c(c3)OCO4)c3ccccc23)ccc1C	106*	.	.	-4	.	.
CC(=O)c1cccc(NC(=O)c2ccc(N(C)S(=O)(=O)c3ccc(C)cc3)cc2)c1	0	0	-2	4	4	-24*
O=C(NCCc1ccccc1)c1cc(-c2ccc3c(c2)OCO3)on1	.	.	-1	44*	8	.
O=C(C1CC1)N1CCN(c2ccc([N+](=O)[O-])cc2-n2cccc2)CC1	.	1	.	6	1	-30*
COc1ccc(S(=O)(=O)N2CCCCN3[C@@H](CO)[C@H](c4ccc(C#CC5CC5)cc4)[C@@H]3C2)cc1	-29[16.7 µM]	-1	-1	-36	.	-47
CC(C)CN1CCN=C1Nc1ccccc1	2	2	2	6	1	6
CC(C(=O)NC1C=CS(=O)(=O)C1)N1C(=O)/C(=C/c2cccc(Cl)c2)SC1=S (centres undefined)	.	1	.	-15	-23	-28*
C[C@H]1CN([C@@H](C)CO)C(=O)Cc2cc(NC(=O)Nc3ccccc3)ccc2O[C@@H]1CN(C)S(=O)(=O)c1ccc(F)cc1	-3[16.7 µM]	-2	-1	-3	30[16.7 µM]	-3
CN1C(=O)c2cc(NC(=O)C3CC3)ccc2OC[C@@H]2O[C@H](CC(=O)NCc3ccccc3F)CC[C@H]21	.	1	.	2	.	1
CCOC(=O)c1cccc(NS(=O)(=O)c2c(C)[nH]c(=O)[nH]c2=O)c1	-2	.	0	.	15	.
CCCN(C)C[C@H]1Oc2cc(-c3ccc(C#N)cc3)ccc2S(=O)(=O)N([C@@H](C)CO)C[C@H]1C	.	1	4	-5	10[16.7 µM]	4
CCC(=O)N1CC2(C1)CN(C(=O)Nc1ccccc1F)[C@@H](CO)c1[nH]c3cc(OC)ccc3c12	.	-2	.	8	.	2
C[C@@H]1CN([C@@H](C)CO)S(=O)(=O)c2ccc(C3=CCCCC3)cc2O[C@H]1CN(C)CC1CCCC1	6[16.7 µM]	-4	2	0	40[16.7 µM]	-1
COc1ccccc1CNCC(=O)Nc1cc(S(=O)(=O)N2CCCCC2)ccc1C	-9	1	2	-42	25	-5
Cc1ccc(S(=O)(=O)N2[C@@H](c3ccc(Cl)cc3)C(C(=O)O)=CC[C@H]2c2cccc(C)c2)cc1	.	-2	1	-2	26	-22*
Cc1noc(C)c1S(=O)(=O)Nc1ccc2c(c1)CC(=O)N([C@@H](C)CO)C[C@@H](C)[C@@H](CN(C)C(=O)Nc1ccc(F)cc1)O2	2[16.7 µM]	-1	-2	-2	8[16.7 µM]	7
COC(=O)C[C@H]1CC[C@@H]2[C@@H](COc3ccc(NC(=O)c4cnccn4)cc3C(=O)N2C)O1	-37[16.7 µM]	-1	-4	-4	.	-3
C[C@H]1CN([C@@H](C)CO)C(=O)Cc2cc(NC(=O)C3CC3)ccc2O[C@@H]1CN(C)CC1CC1	-2[16.7 µM]	-4	-5	-2	6[16.7 µM]	5
Cc1cccc(C)c1NC(=O)C1C(c2ccccc2)=Nc2ccccc2N1C(=O)c1cnccn1 (centres undefined)	.	5	.	16	64*	-38
Cc1ccc(NC(=O)C(=O)NCCc2c[nH]c3ccccc23)c(C)c1	0	-4	.	19	11	5
COCC(=O)Nc1ccc2c(c1)OC[C@@H](C)N(CCC(F)(F)F)C[C@H](C)[C@H](OC)CN(C)C2=O	.	-1	3	4	10[16.7 µM]	-1
CCN=C1S/C(=C\c2cc(Br)c(O)c(OC)c2)C(=O)N1CC	.	6	3	53*	-9	-1
COc1ccc(CCN2C(=O)CC(C(N)=O)SC2=Nc2ccccc2)cc1 (centres undefined)	-1	-2	0	6	13	-27*
SMILES	miR-122 sensor	F508del corr	Cneo AK release	GSIS activator	HIV Env fusion	rRNA inh HTS
O=C(N/N=C/c1ccncc1)c1cccs1	-1	.	-6	.	.	.
CC(C)n1nnnc1C1c2ccccc2C(=O)N1Cc1cccs1 (centres undefined)	.	0	.	14	16	12
COc1ccc(/C=N/NS(=O)(=O)c2ccccc2)cc1OC	0	0	2	71*	-2	2
NC(=O)CC(NC(=O)c1ccc(Br)cc1)c1ccc(N2CCC(Cc3ccccc3)CC2)c([N+](=O)[O-])c1 (centres undefined)	4	-2	2	.	22	13
C[C@@H]1CN([C@@H](C)CO)C(=O)c2cc(NC(=O)NC3CCCCC3)ccc2O[C@@H](C)CCCCO[C@@H]1CN(C)C(=O)Cc1ccccc1	-2[16.7 µM]	1	-17	-9	62*[16.7 µM]	-1
COc1ccc(CN(C)C[C@@H]2Oc3c(NC(=O)NC4CCCCC4)cccc3C(=O)N([C@@H](C)CO)C[C@@H]2C)cc1	21[16.7 µM]	0	-3	0	.	4
COc1ccc(S(=O)(=O)Nc2ccc3c(c2)[C@H]2C[C@H](CC(=O)O)O[C@@H](CO)[C@H]2O3)cc1	10[16.7 µM]	-1	-1	-1	.	1
COc1ccc(S(=O)(=O)NNC(=S)NCCc2ccccc2)c(OC)c1	.	0	0	-13	-34	-25*
CC(C)(C)c1ccc(C(=O)c2cn[nH]c2-c2ccccc2O)cc1	-8	2	-6	-39	17	-22*
CC[C@@]1(C(=O)OC)N[C@H](CN(C)C(=O)Nc2ccccc2)[C@@H]2C(=O)N(Cc3ccccc3)C(=O)[C@@H]21	.	-2	-2	-19	60*	-2
NS(=O)(=O)c1ccc(NC(=O)COC(=O)/C(=C/c2cccs2)c2cccs2)cc1	0	5	1	10	-28	-18*
COc1ccc(S(=O)(=O)Nc2ccc3c(c2)C(=O)N([C@@H](C)CO)C[C@H](C)[C@H](CN(C)Cc2ccc(Cl)c(Cl)c2)OCCCC[C@@H](C)O3)cc1	-12[16.7 µM]	8.0*	1	-2	11[16.7 µM]	-1
COc1ccccc1NC(=S)Nc1cccc2cnccc12	.	0	.	.	58*	0
CC(C)CCN1CCN=C1Nc1ccccc1	-2	-3	5	8	60*	10
O=C(COC(=O)CCC(=O)c1ccc(F)cc1)NCc1ccccc1Cl	-5	-5	0	-7	-5	-30*
CCN(CC)C(=O)Cn1cc(C(=O)C(=O)N2CCN(Cc3ccccc3)CC2)c2ccccc21	.	1	.	60*	8	15
Cc1ccccc1-n1ncc2c(SCC(=O)N3c4ccccc4CC3C)ncnc21 (centres undefined)	-7	-3	2	-16	.	-26*
Cc1ccccc1CN(C)CC(=O)Nc1cccc(S(=O)(=O)N(C)c2ccccc2)c1	.	0	.	-7	23	-21*
N#Cc1c(NC(=O)c2cccc(S(=O)(=O)Nc3ccc(C(=O)O)cc3)c2)sc2c1CCCC2	-1	-1	.	7	-3	-24*
